Test results as given in ChEMBL document CHEMBL1141682, “Discovery of novel potent and selective dipeptide hepatitis C virus NS3/4A serine protease inhibitors” (Bioorg Med Chem Lett, 2008).
pEC50, pKi: −log10 of the molar value. Each block holds one compound with its values, some of them ahead of it.

Tests used:
[1] = Inhibition of full length HCV NS3/4A protease; parameters: species or system Hepacivirus hominis
How it was run: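 Full-length recombinant genotype 1 NS3 protease was run with a truncated NS4A cofactor in a biochemical assay. Inhibition constants (Ki) are reported.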

[2] = Metabolic stability in human liver microsomess after 15 mins at 5 uM; format: ADME, Microsome; settings: liver microsomes
How it was run: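 Compound at 5 µM was incubated with human liver microsomes for 15 min at 37 °C. Stability is expressed as percent of compound metabolized.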

[3] = system: Hepatitis C virus; experiment: Inhibition of HCV replication in human HuH7-Rep cells containing subgenomic bicistronic clone; format: functional, organism-based, Hepacivirus hominis; settings: Huh-7
How it was run: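 Huh7 cells carried the subgenomic bicistronic replicon clone ET with a luciferase reporter. EC50 is the concentration that cut luciferase signal by 50% relative to untreated control.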

[4] = Plasma concentration in Sprague-Dawley rat at 10 mg/kg, po after 0.5 hrs; format: ADME, organism-based; parameters: dose 10 mg/kg, route oral
How it was run: (§1)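 Male SD rats (n = 2 per route) got a single dose: 2 mg/kg IV in 20% hydroxypropyl-β-cyclodextrin, or 10 mg/kg oral in 50% PEG400 with 2.5% vitamin E-TPGS. Plasma was sampled out to 8 h. Heart and liver levels were taken at 8 h. Oral half-life was fitted over 2–8 h. Bioavailability compares oral against IV exposure.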

[5] = Drug level in Sprague-Dawley rat liver at 10 mg/kg, po after 8 hrs; format: ADME, organism-based; parameters: dose 10 mg/kg, route oral; settings: read-out: Drug uptake; how it was run: as §1
[6] = Drug level in Sprague-Dawley rat heart at 2 mg/kg, iv after 8 hrs; format: ADME, organism-based; parameters: dose 2 mg/kg, route intravenous; settings: read-out: Drug uptake; how it was run: as §1
[7] = system: Huh-7; experiment: Cytotoxicity against human HuH7 cells by CMV-luciferase assay; format: functional
How it was run: (§2)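 Cytotoxicity was tested in MT4-LTR-Luc and Huh7-CMV-Luc reporter cell lines. Results are given as CC50.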

[8] = Half life (2 to 8 hrs) in Sprague-Dawley rat at 10 mg/kg, po; format: ADME, organism-based; parameters: dose 10 mg/kg, route oral; settings: in vivo; how it was run: as §1
[9] = Drug level in Sprague-Dawley rat heart at 10 mg/kg, po after 8 hrs; format: ADME, organism-based; parameters: dose 10 mg/kg, route oral; how it was run: as §1
[10] = Plasma concentration in Sprague-Dawley rat at 2 mg/kg, iv after 4 hrs; format: ADME, organism-based; parameters: dose 2 mg/kg, route intravenous; how it was run: as §1
[11] = Plasma concentration in Sprague-Dawley rat at 2 mg/kg, iv after 2 hrs; format: ADME, organism-based; parameters: dose 2 mg/kg, route intravenous; how it was run: as §1
[12] = system: Rattus norvegicus; experiment: Clearance in Sprague-Dawley rat at 2 mg/kg, iv; format: ADME, organism-based; parameters: dose 2 mg/kg, route intravenous; settings: in vivo; how it was run: as §1
[13] = Plasma concentration in Sprague-Dawley rat at 2 mg/kg, iv after 0.33 hrs; format: ADME, organism-based; parameters: dose 2 mg/kg, route intravenous; how it was run: as §1
[14] = Plasma concentration in Sprague-Dawley rat at 10 mg/kg, po after 4 hrs; format: ADME, organism-based; parameters: dose 10 mg/kg, route oral; how it was run: as §1
[15] = Plasma concentration in Sprague-Dawley rat at 2 mg/kg, iv after 8 hrs; format: ADME, organism-based; parameters: dose 2 mg/kg, route intravenous; how it was run: as §1
[16] = Cmax in Sprague-Dawley rat at 10 mg/kg, po; format: ADME, organism-based; parameters: dose 10 mg/kg, route oral; settings: in vivo; how it was run: as §1
[17] = Half life (2 to 8 hrs) in Sprague-Dawley rat at 2 mg/kg, iv; format: ADME, organism-based; parameters: dose 2 mg/kg, route intravenous; settings: in vivo
[18] = Tmax in Sprague-Dawley rat at 10 mg/kg, po; format: ADME, organism-based; parameters: dose 10 mg/kg, route oral; settings: in vivo; how it was run: as §1
[19] = Plasma concentration in Sprague-Dawley rat at 2 mg/kg, iv after 1 hr; format: ADME, organism-based; parameters: dose 2 mg/kg, route intravenous; how it was run: as §1
[20] = AUC (0 to 8 hrs) in Sprague-Dawley rat at 10 mg/kg, po; format: ADME, organism-based; parameters: time < 8 hr, dose 10 mg/kg, route oral; settings: plasma; how it was run: as §1
[21] = Permeability from apical to basolateral side of human Caco-2 cells; format: ADME, cell-based
[22] = system: Rattus norvegicus; experiment: AUC (0 to infinity) in Sprague-Dawley rat at 2 mg/kg, iv; format: ADME, organism-based, Plasma; parameters: time infinity, dose 2 mg/kg, route intravenous; settings: in vivo; how it was run: as §1
[23] = AUC (0 to 8 hrs) in Sprague-Dawley rat at 2 mg/kg, iv; format: ADME, organism-based; parameters: time < 8 hr, dose 2 mg/kg, route intravenous; settings: plasma; how it was run: as §1
[24] = Plasma concentration in Sprague-Dawley rat at 10 mg/kg, po after 1 hr; format: ADME, organism-based; parameters: dose 10 mg/kg, route oral; how it was run: as §1
[25] = Plasma concentration in Sprague-Dawley rat at 10 mg/kg, po after 2 hrs; format: ADME, organism-based; parameters: dose 10 mg/kg, route oral; how it was run: as §1
[26] = Plasma concentration in Sprague-Dawley rat at 2 mg/kg, iv after 0.12 hrs; format: ADME, organism-based; parameters: dose 2 mg/kg, route intravenous; how it was run: as §1
[27] = Volume of distribution in steady state in Sprague-Dawley rat at 2 mg/kg, iv; format: ADME, organism-based; parameters: dose 2 mg/kg, route intravenous; settings: in vivo, read-out: Vdss; how it was run: as §1
[28] = Drug level in Sprague-Dawley rat liver at 2 mg/kg, iv after 8 hrs; format: ADME, organism-based; parameters: dose 2 mg/kg, route intravenous; settings: read-out: Drug uptake; how it was run: as §1
[29] = Plasma concentration in Sprague-Dawley rat at 10 mg/kg, po after 8 hrs; format: ADME, organism-based; parameters: dose 10 mg/kg, route oral; how it was run: as §1
[30] = Oral bioavailability in Sprague-Dawley rat at 10 mg/kg, po; format: ADME, organism-based; settings: in vivo; how it was run: as §1
[31] = system: MT4; experiment: Cytotoxicity against human MT4 cells by LTR-luciferase assay; format: functional; how it was run: as §2
[32] = AUC (0 to infinity) in Sprague-Dawley rat at 10 mg/kg, po; format: ADME, organism-based; parameters: time infinity, dose 10 mg/kg, route oral; settings: plasma; how it was run: as §1

Structure (SMILES): COc1ccc2c(O[C@@H]3C[C@H]4C(=O)N[C@]5(C(=O)NS(=O)(=O)C6CC6)C[C@H]5/C=C\CCCCCCC(=O)N4C3)cc(-c3nc(C(C)C)cs3)nc2c1
pKi [1]: 9.19
metabolized at 0.25 h, 5 µM [2]: 98%
pEC50 [3]: 7.74

Structure (SMILES): COc1ccc2c(O[C@@H]3C[C@H]4C(=O)N[C@]5(C(=O)O)C[C@H]5/C=C\CCCCCCC(=O)N4C3)cc(-c3csc(NC(C)C)n3)nc2c1
pKi [1]: 7.34
pEC50 [3]: 5.70

Structure (SMILES): COc1ccc2c(O[C@@H]3C[C@H]4C(=O)N[C@]5(C(=O)NS(=O)(=O)C6CC6)C[C@H]5/C=C\CCCCCCC(=O)N4C3)cc(-c3nccs3)nc2c1C
pKi [1]: 9.30
metabolized at 0.25 h, 5 µM [2]: 98.4%
pEC50 [3]: 8.36

Structure (SMILES): COc1ccc2c(O[C@@H]3C[C@H]4C(=O)N[C@]5(C(=O)NS(=O)(=O)C6CC6)C[C@H]5/C=C\CCCCCCC(=O)N4C3)cc(-c3nccs3)nc2c1
pKi [1]: 9.00
metabolized at 0.25 h, 5 µM [2]: 100%
pEC50 [3]: 7.77

Structure (SMILES): COc1ccc2c(O[C@@H]3C[C@H]4C(=O)N[C@]5(C(=O)NS(=O)(=O)C6CC6)C[C@H]5/C=C\CCCCCCC(=O)N4C3)cc(-c3nc(C(C)C)cs3)nc2c1C
pKi [1]: 8.55
pEC50 [3]: 8.23

Structure (SMILES): COc1ccc2c(O[C@@H]3C[C@H]4C(=O)N[C@]5(C(=O)NS(=O)(=O)C6CC6)C[C@H]5/C=C\CCCCCCC(=O)N4C3)cc(-c3csc(NC(C)C)n3)nc2c1
pKi [1]: 9.05
metabolized at 0.25 h, 5 µM [2]: 91.5%
pEC50 [3]: 7.69

Structure (SMILES): COc1ccc2c(O[C@@H]3C[C@H]4C(=O)N[C@]5(C(=O)O)C[C@H]5/C=C\CCCCCCC(=O)N4C3)cc(-c3nc(C(C)C)cs3)nc2c1
pKi [1]: 7.74
pEC50 [3]: 5.30

Continued, in another order:

pKi [1]: 10.00
metabolized at 0.25 h, 5 µM [2]: 100%
pEC50 [3]: 8.72
Structure (SMILES): COc1ccc2c(O[C@@H]3C[C@H]4C(=O)N[C@]5(C(=O)NS(=O)(=O)C6CC6)C[C@H]5/C=C\CCCCCCC(=O)N4C3)cc(-c3nccs3)nc2c1Br

pKi [1]: 9.30
pEC50 [3]: 8.40
Structure (SMILES): COc1ccc2c(O[C@@H]3C[C@H]4C(=O)N[C@]5(C(=O)NS(=O)(=O)C6CC6)C[C@H]5/C=C\CCCCCCC(=O)N4C3)cc(-c3cscn3)nc2c1

concentration at 0.5 h [4]: 698 ng/mL
concentration at 8 h [5]: 7660 ng/g
concentration at 8 h [6]: 15.1 ng/g
half-life [8]: 2.73 h
concentration at 8 h [9]: 35.8 ng/g
concentration at 4 h [10]: 139 ng/mL
concentration at 2 h [11]: 290 ng/mL
CL [12]: 65.7 mL/min/kg
concentration at 0.33 h [13]: 708 ng/mL
concentration at 4 h [14]: 363 ng/mL
concentration at 8 h [15]: 53 ng/mL
Cmax [16]: 715 ng/mL
half-life [17]: 2.49 h
Tmax [18]: 0.75 h
concentration at 1 h [19]: 449 ng/mL
AUC(0-t) at 8 h [20]: 3070 ng·h/mL
Papp A→B [21]: 11.1 ×10⁻⁶ cm/s
pKi [1]: 9.70
AUC [22]: 2154 ng·h/mL
AUC(0-t) at 8 h [23]: 1960 ng·h/mL
concentration at 1 h [24]: 693 ng/mL
metabolized at 0.25 h, 5 µM [2]: 42.6%
concentration at 2 h [25]: 632 ng/mL
concentration at 0.12 h [26]: 1500 ng/mL
Vd [27]: 2.75 L/kg
concentration at 8 h [28]: 3660 ng/g
concentration at 8 h [29]: 133 ng/mL
bioavailability [30]: 31%
AUC(0-inf) [32]: 3610 ng·h/mL
pEC50 [3]: 8.42
Structure (SMILES): COc1ccc2c(O[C@@H]3C[C@H]4C(=O)N[C@]5(C(=O)NS(=O)(=O)C6(C)CC6)C[C@H]5/C=C\CCCCCC(=O)N4C3)cc(-c3nc(C(C)C)cs3)nc2c1Cl
CC50 [7]: > 20000 nM
CC50 [31]: > 20000 nM

pKi [1]: 9.40
metabolized at 0.25 h, 5 µM [2]: 82.4%
pEC50 [3]: 7.62
Structure (SMILES): COc1ccc2c(O[C@@H]3C[C@H]4C(=O)N[C@]5(C(=O)NS(=O)(=O)C6CC6)C[C@H]5/C=C\CCCCCC(=O)N4C3)cc(-c3nc(C(C)C)cs3)nc2c1

pKi [1]: 9.70
metabolized at 0.25 h, 5 µM [2]: 50.2%
pEC50 [3]: 8.45
Structure (SMILES): COc1ccc2c(O[C@@H]3C[C@H]4C(=O)N[C@]5(C(=O)NS(=O)(=O)C6CC6)C[C@H]5/C=C\CCCCCC(=O)N4C3)cc(-c3nc(C(C)C)cs3)nc2c1C

pKi [1]: 9.40
pEC50 [3]: 7.93
Structure (SMILES): COc1ccc2c(O[C@@H]3C[C@H]4C(=O)N[C@]5(C(=O)NS(=O)(=O)C6CC6)C[C@H]5/C=C\CCCCCC(=O)N4C3)cc(-c3nc(C(C)C)cs3)nc2c1Cl

pKi [1]: 9.40
metabolized at 0.25 h, 5 µM [2]: 28.8%
pEC50 [3]: 7.85
Structure (SMILES): COc1ccc2c(O[C@@H]3C[C@H]4C(=O)N[C@]5(C(=O)NS(=O)(=O)C6(C)CC6)C[C@H]5/C=C\CCCCCC(=O)N4C3)cc(-c3nc(C(C)C)cs3)nc2c1C

pKi [1]: 9.52
metabolized at 0.25 h, 5 µM [2]: 28.5%
pEC50 [3]: 8.79
Structure (SMILES): COc1ccc2c(O[C@@H]3C[C@H]4C(=O)N[C@]5(C(=O)O)C[C@H]5/C=C\CCCCC[C@H](NC(=O)OC5CCCC5)C(=O)N4C3)cc(-c3csc(NC(C)C)n3)nc2c1 [CILUPREVIR]
